Data set [1] is described as follows: Retention time of the compound by ELSD chromatography. Type of data set: physicochemical. In outline:
(§1)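 Waters Acquity UPLC with ELSD, PDA and single-quadrupole ESI-MS (positive and negative modes). Fractions from automated fractionation of plant extracts were run on a BEH C18 column (2.1 × 50 mm, 1.7 μm) at 1.0 mL/min. Mobile phase was H2O with 0.1% HCOOH against CH3CN or MeOH, with a 3.0 min total run. The gradient differed by run.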

Data set [2] in a line: Retention time of the compound by PDA chromatography. The class given is physicochemical. In outline: as §1
Data set [3] is described as follows: Antiproliferative activity against mouse ependymoma cells harboring EPHB2 after 96 hrs by Cell-Titer Glo assay. The class given is functional, cell-based. In outline: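 Cells seeded in neurobasal medium in 384-well plates. Compounds were pin-transferred 24 h later, and DMSO and cycloheximide controls were included on each plate. Dose-response was run as a dilution series in triplicate. After 96 h incubation, cell number was read by CellTiter-Glo luminescence. Data were log10-transformed and percent inhibition calculated, and EC50 was derived.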

pEC50: −log10 of the molar value. Some results are limits rather than exact numbers.

The compound `COc1cc(C[C@H]2C(=O)OC[C@@H]2Cc2ccc3c(c2)OCO3)cc(OC)c1OC` yielded a Retention_time in data set [1] of 1.2 min.

For `CC1=c2cc3c(cc2C(=O)OC1(C)C)=C(C)C(C)(C)OC3=O`, the Retention_time in data set [1] is listed as 0.9 min; in data set [2], 0.92 min.

A word on the EC50: it is the concentration giving half of the maximal effect. Read a low EC50 as an effect from little substance. Take `C=C1CC[C@@H]2[C@](C)(CCC[C@]2(C)C(=O)O)[C@H]1CCC(C)(O)C(O)CO` (mixture of isomers): the EC50 in data set [3] was above 100 µg/mL. For the same compound, the Retention_time in data set [1] was determined as 0.92 min.

With `COc1cc(O)c2c(c1)OC(c1ccc(O)c(O)c1)CC2=O` (centres undefined), the Retention_time in data set [1] is given as 1.02 min; in data set [2], 0.98 min.

One may read the pEC50 as the EC50 on a negative log10 scale, so that one unit is a factor of ten. A low value points to a large EC50. In data set [3], `COc1cc([C@@H]2c3cc4c(cc3C[C@H]3COC(=O)[C@@H]32)OCO4)cc(OC)c1OC` [DESOXYPODOPHYLLOTOXIN] had a pEC50 of 8.71. Further, the Retention_time is recorded as 1.18 min in data set [1] and 1.15 min in data set [2].

Turning to `COc1ccc([C@@H]2CC(=O)c3c(O)cc(O)cc3O2)cc1O` [HESPERETIN], the Retention_time is 0.91 min in data set [1] and 0.87 min in data set [2].

In the case of `COc1cc([C@@H]2CC(=O)c3c(O)cc(O)cc3O2)ccc1O` [HOMOERIODICTYOL], the results for the Retention_time in data set [1] and in data set [2] were 0.89 min and 0.85 min, respectively.
